Measurements as given in ChEMBL document CHEMBL1938236, “Design and synthesis of small molecular dual inhibitor of falcipain-2 and dihydrofolate reductase as antimalarial agent” (Bioorg Med Chem Lett, 2012).
Activity calls are given as the source filed them. The calls are words filed in the database; no cut-off is given here.

Tests used:
[1] = Inhibition of Plasmodium falciparum DHFR assessed as oxidation of NADPH to NADP+ after 15 mins spectrophotometric assay
Procedure, shortened: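 Purified P. falciparum DHFR was preincubated 15 min on ice with graded compound concentrations in buffer containing NADPH, 50 mM TES pH 7.0, 1 mM EDTA, 75 mM 2-mercaptoethanol and 1 mg/mL BSA. DHF was then added to start the reaction, and NADPH oxidation was followed by absorbance at 340 nm. IC50 came from percent inhibition versus concentration plots, three independent experiments.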

Plasmodium falciparum [2] = experiment: Inhibition of Plasmodium falciparum DHFR assessed as oxidation of NADPH to NADP+ at 10 uM after 15 mins spectrophotometric assay
Plasmodium falciparum [3] = experiment: Inhibition of Plasmodium falciparum falcipain-2 using Z-Leu-Arg-AMC as substrate at 10 uM after 30 mins by spectrophotometric assay
[4] = Inhibition of Plasmodium falciparum falcipain-2 using Z-Leu-Arg-AMC as substrate after 30 mins by spectrophotometric assay
Procedure, shortened: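 FP-2 (30 nM) was preincubated 30 min at room temperature with graded compound concentrations in 100 mM sodium acetate pH 5.5 with 10 mM DTT, DMSO ≤1%. Z-Leu-Arg-AMC in the same buffer was then added, and fluorescence (ex 355/em 460) was monitored for 30 min at room temperature. IC50 came from percent inhibition versus concentration plots, three independent experiments.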

Plasmodium falciparum [5] = experiment: Ratio of N-(2,3-dihydrobenzo[b][1,4]dioxin-6-yl)-3-(4-(N-phenethylsulfamoyl)phenyl)propanamide IC50 to compound IC50 for Plasmodium falciparum DHFR
Plasmodium berghei [6] = experiment: Antimalarial activity against Plasmodium berghei ANKA infected in Kunming mouse assessed as reduction of parasitemia at 9 mg/kg, ip for 4 days measured on day 5; format: functional; design: scale not given: the % may be the effect or the level left; settings: route intragastric, in the assay text read “ig for 4 days” for “ip for 4 days”
Procedure, shortened: (§1)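 Kunming mice (groups of 10, 20 2 g) infected ip with 0.2 mL of RBC (5 × 10⁶) from P. berghei ANKA-infected mice. The compound was given intragastrically starting 5 h post-infection, for 4 consecutive days, at 3, 9 or 18 mg kg⁻¹ d⁻¹ (4-day suppressive test). Parasitemia was counted as infected RBC per 1000 RBC on day 5, and reduction was calculated as 100 − 100 × (treated/control mean % parasitemia). Survivors were counted on day 10.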

Plasmodium berghei [7] = experiment: Antimalarial activity against Plasmodium berghei ANKA infected in Kunming mouse assessed as reduction of parasitemia at 3 mg/kg, ig for 4 days measured on day 5; design: scale not given: the % may be the effect or the level left; settings: route intragastric
Plasmodium falciparum [8] = experiment: Ratio of N-(2,3-dihydrobenzo[b][1,4]dioxin-6-yl)-3-(4-(N-phenethylsulfamoyl)phenyl)propanamide IC50 to compound IC50 for Plasmodium falciparum falcipain-2
Plasmodium berghei [9] = experiment: Antimalarial activity against Plasmodium berghei ANKA infected in ig dosed Kunming mouse assessed as reduction of parasitemia administered for 4 days measured on day 5
Plasmodium berghei [10] = experiment: Antimalarial activity against Plasmodium berghei ANKA infected in Kunming mouse assessed as reduction of parasitemia at 18 mg/kg, ip for 4 days measured on day 5; format: functional; design: scale not given: the % may be the effect or the level left; settings: route intragastric, in the assay text read “ig for 4 days” for “ip for 4 days”; procedure, shortened: as §1
Plasmodium berghei [11] = experiment: Antimalarial activity against Plasmodium berghei ANKA infected in Kunming mouse assessed as mouse survival at 3 mg/kg, ip for 4 days measured on day 10; format: functional, organism-based; design: dose 3 mg/kg; settings: in the assay text read “ig for 4 days” for “ip for 4 days”; procedure, shortened: as §1
Plasmodium berghei [12] = experiment: Antimalarial activity against Plasmodium berghei ANKA infected in Kunming mouse assessed as mouse survival at 18 mg/kg, ip for 4 days measured on day 10; format: functional, organism-based; design: dose 18 mg/kg; settings: in the assay text read “ig for 4 days” for “ip for 4 days”; procedure, shortened: as §1
Plasmodium berghei [13] = experiment: Antimalarial activity against Plasmodium berghei ANKA infected in Kunming mouse assessed as mouse survival at 9 mg/kg, ip for 4 days measured on day 10; format: functional, organism-based; design: dose 9 mg/kg; settings: in the assay text read “ig for 4 days” for “ip for 4 days”; procedure, shortened: as §1
Plasmodium berghei [14] = experiment: Antimalarial activity against Plasmodium berghei ANKA infected in Kunming mouse assessed as reduction of parasitemia at 10 mg/kg, ip for 4 days measured on day 5; format: functional; design: scale not given: the % may be the effect or the level left; settings: route intraperitoneal
Plasmodium berghei [15] = experiment: Antimalarial activity against Plasmodium berghei ANKA infected in Kunming mouse assessed as mouse survival at 10 mg/kg, ig for 4 days measured on day 10

Row | IC50 [1] [µM] | inhibition (Plasmodium falciparum [2]) [%] | inhibition (Plasmodium falciparum [3]) [%] | IC50 [4] [µM] | Structure (SMILES) | further results
1 | 0.02 | 98.9 | – | – | CCc1nc(N)nc(N)c1-c1ccc(Cl)cc1 [PYRIMETHAMINE] | –
2 | – | 23.2 | 6.3 | – | COc1ccc(NS(=O)(=O)c2ccc(CCC(=O)Nc3ccc4c(c3)OCCO4)cc2)cc1OC | –
3 | 14.6 | 34.8 | 94.5 | 2.7 | O=C(CCc1ccc(S(=O)(=O)NCCc2ccccc2)cc1)Nc1nc(-c2ccccc2)cs1 | –
4 | – | – | 97.4 | 0.017 | CC(C)C[C@H](NC(=O)[C@H]1O[C@@H]1C(=O)O)C(=O)NCCCCN=C(N)N [E-64] | –
5 | 1.8 | 70.6 | 45.1 | 9.8 | CCc1nnc(NC(=O)CCc2ccc(S(=O)(=O)Nc3ccc(F)c(Cl)c3)cc2)s1 | –
6 | – | 15.6 | < 5 | – | O=C(CCc1ccc(S(=O)(=O)NCc2ccccc2)cc1)Nc1ccc2c(c1)OCCO2 | –
7 | 35.5 | 26.5 | 23 | 54.2 | O=C(CCc1ccc(S(=O)(=O)NCCc2ccccc2)cc1)Nc1ccc2c(c1)OCCO2 | –
8 | 6.3 | 67.5 | 72.9 | 7 | CCc1nnc(NC(=O)CCc2ccc(S(=O)(=O)Nc3ccc(F)cc3)cc2)s1 | Ratio IC50 (Plasmodium falciparum [5]): 6; Activity (Plasmodium berghei [6]): 53.6%; Activity (Plasmodium berghei [7]): 44.6%; Ratio IC50 (Plasmodium falciparum [8]): 8; Activity (Plasmodium berghei [9]): Dose dependent effect; Activity (Plasmodium berghei [10]): 75.6%; Activity (Plasmodium berghei [11]): Active; Activity (Plasmodium berghei [12]): Active; Activity (Plasmodium berghei [13]): Active
9 | – | 9.3 | 17.9 | – | COc1cccc(NS(=O)(=O)c2ccc(CCC(=O)Nc3ccc4c(c3)OCCO4)cc2)c1 | –
10 | 5 | 68 | < 5 | – | O=C(Cc1ccc(S(=O)(=O)NCCc2ccccc2)cc1)Nc1ccc2c(c1)OCCO2 | –
11 | 15.1 | 37.9 | 41.5 | 8.9 | O=C(CCc1ccc(S(=O)(=O)NCCc2ccccc2)cc1)Nc1nc2ccccc2s1 | –
12 | – | – | – | – | CCN(CC)CCCC(C)Nc1ccnc2cc(Cl)ccc12.O=P(O)(O)O.O=P(O)(O)O (centres undefined) [CHLOROQUINE PHOSPHATE] | Activity (Plasmodium berghei [14]): 100%; Activity (Plasmodium berghei [15]): Active
13 | – | 10.8 | 15.2 | – | O=C(CCc1ccc(S(=O)(=O)NCCc2ccccc2)cc1)NCc1cccs1 | –
14 | 19.8 | 31.6 | 46.5 | 8.1 | CCc1nnc(NC(=O)CCc2ccc(S(=O)(=O)NCCc3ccccc3)cc2)s1 | –
15 | – | 11.8 | < 5 | – | O=C(Nc1ccc2c(c1)OCCO2)c1ccc(S(=O)(=O)NCCc2ccccc2)cc1 | –
16 | 9.4 | 51.2 | 15 | – | COc1ccc(NC(=O)CCc2ccc(S(=O)(=O)NCCc3ccccc3)cc2)cc1OC | –
17 | 16.8 | 46.5 | 32.7 | 13.2 | O=C(CCc1ccc(S(=O)(=O)Nc2ccc(F)c(Cl)c2)cc1)Nc1ccc2c(c1)OCCO2 | –
18 | 12.6 | 46.1 | 13.6 | – | COc1ccc(NC(=O)CCc2ccc(S(=O)(=O)NCCc3ccccc3)cc2)cc1O | –
19 | – | 17.9 | 10.7 | – | O=C(CCc1ccc(S(=O)(=O)NCCc2ccccc2)cc1)NCc1ccccn1 | –
